pEC50: −log10 of the molar value. The source made the active and inactive calls. The calls are words filed in the database; no cut-off is given here.
Experiments:
[1] = molecular target: Sphingosine 1-phosphate receptor 1 (Homo sapiens, UniProt P21453); test: Agonist activity at human recombinant S1PR1 expressed in CHO cell membranes incubated for 30 mins by [35S]GTPgammaS binding assay in presence of GDP; format: functional
Summary of the method: (§1)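 Membranes from CHO cells expressing recombinant human S1P1 or S1P3. Compounds were preincubated with membranes for 30 min at room temperature. Reaction stopped by filtration, membrane-bound 35S-GTPγS counted. Geometric mean of ≥3 independent runs.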

Rattus norvegicus [2] = test: Time duration of maximum lymphocyte count reduction in Wistar rat at 10 mg/kg administered via oral gavage; format: functional
Summary of the method: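 Duration of action is the latest sampling time at which maximal lymphocyte-count reduction was still seen. Male Wistar rats received 10 mg/kg orally, and blood lymphocytes were counted before dosing and at 3, 6 and 24 h (later times in some cases). Mean of 6-8 animals.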

Rattus norvegicus [3] = test: Decrease in peripheral blood lymphocyte count in Wistar rat at 10 mg/kg administered via oral gavage measured after 96 hrs; format: functional; parameters: scale not given: the % may be the effect or the level left
Summary of the method: (§2)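 Male Wistar rats (RccHan:WIST) were given 10 mg/kg orally by gavage in vehicle containing 5% DMSO. Blood drawn by sublingual vein puncture under isoflurane before dosing and at the listed times after dosing. Lymphocytes counted on a haematology analyser. Results are % change from baseline, mean of 6-8 animals.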

Rattus norvegicus [4] = test: Decrease in peripheral blood lymphocyte count in Wistar rat at 10 mg/kg administered via oral gavage measured after 3 hrs; format: functional; parameters: scale not given: the % may be the effect or the level left; summary of the method: as §2
Rattus norvegicus [5] = test: Decrease in peripheral blood lymphocyte count in Wistar rat at 10 mg/kg administered via oral gavage measured after 24 hrs; format: functional; parameters: scale not given: the % may be the effect or the level left; summary of the method: as §2
[6] = molecular target: Sphingosine 1-phosphate receptor 3 (Homo sapiens, UniProt Q99500); test: Agonist activity at human recombinant S1PR3 expressed in CHO cell membranes incubated for 30 mins by [35S]GTPgammaS binding assay in presence of GDP; format: functional; summary of the method: as §1
Sphingosine 1-phosphate receptor 3, sequence (Q99500 whole entry): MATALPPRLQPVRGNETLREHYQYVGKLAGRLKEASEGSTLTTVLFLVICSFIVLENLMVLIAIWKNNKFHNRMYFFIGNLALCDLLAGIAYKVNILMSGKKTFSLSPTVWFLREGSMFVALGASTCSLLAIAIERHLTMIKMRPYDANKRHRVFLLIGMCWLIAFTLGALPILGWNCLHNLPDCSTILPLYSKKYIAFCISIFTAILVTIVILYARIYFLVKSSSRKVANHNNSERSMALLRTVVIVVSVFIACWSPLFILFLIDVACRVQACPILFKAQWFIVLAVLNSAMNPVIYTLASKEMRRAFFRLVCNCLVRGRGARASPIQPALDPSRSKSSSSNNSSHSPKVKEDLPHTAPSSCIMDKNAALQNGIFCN

Rattus norvegicus [7] = test: Decrease in peripheral blood lymphocyte count in Wistar rat at 10 mg/kg administered via oral gavage measured after 6 hrs; format: functional; parameters: scale not given: the % may be the effect or the level left; summary of the method: as §2
[8] = Phototoxicity in Balb/c mouse 3T3 clone A31 cells assessed as inhibition of cell viability measured as photo irritancy factor at 0.05 to 100 uM preincubated for 1 hr followed by UVA irradiation measured after 24 hrs by neutral red uptake assay relative to control; format: functional
Rattus norvegicus [9] = test: Decrease in peripheral blood lymphocyte count in Wistar rat at 10 mg/kg administered via oral gavage measured after 144 hrs; format: functional; parameters: scale not given: the % may be the effect or the level left; summary of the method: as §2
Rattus norvegicus [10] = test: Decrease in peripheral blood lymphocyte count in Wistar rat at 10 mg/kg administered via oral gavage measured after 72 hrs; format: functional; summary of the method: as §2
[11] = Phototoxicity in Balb/c mouse 3T3 clone A31 cells assessed as AUC of UV spectra between 310 and 350 nm normalized to compound concentration at 0.05 to 100 uM preincubated for 1 hr followed by UVA irradiation measured after 24 hrs by neutral red uptake assay relative to control; format: functional
[12] = Half life in Wistar rat at 10 mg/kg administered via oral gavage by LC-MS/MS analysis; format: ADME, organism-based; details: in vivo
Summary of the method: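 Oral half-life was calculated from plasma concentrations measured in the lymphocyte-count study, in which male Wistar rats received 10 mg/kg orally. Plasma was prepared from EDTA blood by centrifugation at 3000 g for 10 min at 4 °C.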

[13] = Plasma concentration in Wistar rat at 10 mg/kg administered via oral gavage measured after 6 hrs by LC-MS/MS analysis; format: ADME, organism-based
Summary of the method: (§3)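 Male Wistar rats received 10 mg/kg orally by gavage. Blood was drawn at the listed times into EDTA tubes, and plasma was prepared by centrifugation at 3000 g for 10 min at 4 °C. Limit of quantification 3 nM.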

[14] = Plasma concentration in Wistar rat at 10 mg/kg administered via oral gavage measured after 3 hrs by LC-MS/MS analysis; format: ADME, organism-based; summary of the method: as §3
[15] = Plasma concentration in Wistar rat at 10 mg/kg administered via oral gavage measured after 24 hrs by LC-MS/MS analysis; format: ADME, organism-based; summary of the method: as §3
[16] = Plasma concentration in Wistar rat at 10 mg/kg administered via oral gavage measured after 72 hrs by LC-MS/MS analysis; format: ADME, organism-based; summary of the method: as §3

Sphingosine 1-phosphate receptor 1, sequence (P21453 whole entry): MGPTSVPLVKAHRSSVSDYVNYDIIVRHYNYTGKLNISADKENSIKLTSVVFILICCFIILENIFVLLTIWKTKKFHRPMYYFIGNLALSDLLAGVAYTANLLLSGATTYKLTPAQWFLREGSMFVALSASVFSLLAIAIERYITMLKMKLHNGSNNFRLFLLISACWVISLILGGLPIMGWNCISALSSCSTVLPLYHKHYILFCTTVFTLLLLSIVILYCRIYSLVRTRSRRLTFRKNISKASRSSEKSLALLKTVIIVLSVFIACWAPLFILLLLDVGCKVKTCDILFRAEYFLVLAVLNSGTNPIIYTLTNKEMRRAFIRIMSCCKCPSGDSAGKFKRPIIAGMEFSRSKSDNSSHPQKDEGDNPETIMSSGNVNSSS

Row | Compound | pEC50 [1] | Time (Rattus norvegicus [2]) | Activity (Rattus norvegicus [3]) | Activity (Rattus norvegicus [4]) | Activity (Rattus norvegicus [5]) | pEC50 [6] | Activity (Rattus norvegicus [7]) | Ratio [8] | Activity (Rattus norvegicus [9]) | Activity (Rattus norvegicus [10]) | Ratio [11] | half-life [12] | concentration at 6 h [13] | concentration at 3 h [14] | concentration at 24 h [15] | concentration at 72 h [16]
1 | CCc1cc(-c2noc(-c3cc(OC)nc(C4CCCCC4)c3)n2)cc(C)c1OC[C@@H](O)CNC(=O)CO | 8.14 | 24 h | 33% | 58% | 72% | 6.16 | 58% | – | – | – | – | – | – | – | – | –
2 | CCc1cc(-c2noc(-c3cc(C)nc(C(CC)CC)c3)n2)cc(C)c1OC[C@@H](O)CNC(=O)CO | – | – | – | – | – | – | – | 1.7 | – | – | – | – | – | – | – | –
3 | CCc1cc(-c2noc(-c3cc(C)nc(OC(C)C)c3)n2)cc(C)c1OC[C@@H](O)CNC(=O)CO | 9.70 | 96 h | 70% | 66% | 74% | 7.02 | 67% | – | 28% | – | – | – | – | – | – | –
4 | CCc1cc(-c2noc(-c3cc(OC)nc(C4CCC4)c3)n2)cc(C)c1OC[C@@H](O)CNC(=O)CO | 9.52 | 24 h | – | 56% | 61% | 7.66 | 61% | – | – | Active | – | – | – | – | – | –
5 | CCc1cc(-c2noc(-c3cc(C4CCCC4)cc(OC)n3)n2)cc(C)c1OC[C@@H](O)CNC(=O)CO | 8.35 | 6 h | – | 63% | -2% | 5.82 | 75% | 2.1 | – | – | 0.09 | 5 h | 1300 nM | 1790 nM | 100 nM | –
6 | CCc1cc(-c2noc(-c3cnc(C)c(OC4CCCC4)c3)n2)cc(C)c1OC[C@@H](O)CNC(=O)CO | 7.68 | – | – | – | – | 7.42 | – | – | – | – | – | – | – | – | – | –
7 | CCc1cc(-c2noc(-c3cc(C)nc(OC4CCC4)c3)n2)cc(C)c1OC[C@@H](O)CNC(=O)CO | 9.52 | 96 h | 62% | 66% | 72% | 6.96 | 62% | – | 21% | – | – | – | – | – | – | –
8 | CCc1cc(-c2noc(-c3cc(OC4CCCC4)cc(C)n3)n2)cc(C)c1OC[C@@H](O)CNC(=O)CO | 7.96 | <3 h | – | 50% | -33% | 5.85 | 36% | 1.3 | – | – | 0 | < 3 h | 510 nM | 1560 nM | < 9 nM | –
9 | CCc1cc(-c2nc(-c3cc(C)c(CCC(=O)NCCO)c(CC)c3)no2)cnc1N(C)C(C)C | – | – | – | – | – | – | – | >200 | – | – | – | – | – | – | – | –
10 | CCc1cc(-c2noc(-c3cc(OC)cc(C(CC)CC)n3)n2)cc(C)c1OC[C@@H](O)CNC(=O)CO | 8.92 | – | – | – | – | 6.28 | – | – | – | – | – | – | – | – | – | –
11 | CCc1cc(-c2noc(-c3cnc(C4CCCC4)c(OC)c3)n2)cc(C)c1OC[C@@H](O)CNC(=O)CO | 9.52 | 24 h | – | 73% | 84% | 7.15 | 82% | 7.6 | – | – | 0.15 | 11 h | 2950 nM | 2390 nM | 970 nM | –
12 | CCc1cc(-c2nc(-c3cc(C)c(OC[C@@H](O)CO)c(CC)c3)no2)cnc1CC(C)C | – | – | – | – | – | – | – | 1.6 | – | – | – | – | – | – | – | –
13 | CCc1cc(-c2noc(-c3cc(C(CC)CC)cc(OC)n3)n2)cc(C)c1OC[C@@H](O)CNC(=O)CO | 8.96 | <3 h | – | 57% | -10% | 6.74 | 50% | – | – | – | – | 4 h | 240 nM | 410 nM | 12 nM | –
14 | CCc1cc(-c2noc(-c3cnc(OC4CCCC4)c(C)c3)n2)cc(C)c1OC[C@@H](O)CNC(=O)CO | 9.15 | 24 h | – | 76% | 85% | 6.85 | 85% | 1.4 | – | – | 0.02 | 16 h | 960 nM | 1140 nM | 510 nM | –
15 | CCc1cc(-c2noc(-c3cc(OC)nc(-c4ccccc4)c3)n2)cc(C)c1OC[C@@H](O)CNC(=O)CO | 7.55 | – | – | – | – | 5.80 | – | – | – | – | – | – | – | – | – | –
16 | CCc1cc(-c2noc(-c3cc(OC)cc(CC(C)C)n3)n2)cc(C)c1OC[C@@H](O)CNC(=O)CO | 8.82 | 6 h | – | 58% | 23% | 5.85 | 66% | – | – | – | – | – | – | – | – | –
17 | CCc1cc(-c2noc(-c3cc(OC)cc(C4CCCC4)n3)n2)cc(C)c1OC[C@@H](O)CNC(=O)CO | 9.15 | 6 h | – | 58% | 30% | 6.10 | 61% | 2.4 | – | – | 0 | – | – | – | – | –
18 | CCc1cc(-c2noc(-c3cc(OC)c(C4CCCC4)cn3)n2)cc(C)c1OC[C@@H](O)CNC(=O)CO | 9.22 | 6 h | – | 79% | 60% | 6.68 | 86% | 2.1 | – | – | 0.02 | 4 h | 2020 nM | 2520 nM | 71 nM | –
19 | CCc1cc(-c2noc(-c3ccc(C4CCCC4)c(OC)n3)n2)cc(C)c1OC[C@@H](O)CNC(=O)CO | 8.85 | 6 h | – | 70% | 23% | 6.04 | 78% | 6.5 | – | – | 0.17 | 6 h | 500 nM | 690 nM | 61 nM | –
20 | CCc1cc(-c2nnc(-c3cc(C)nc(CC(C)C)c3)o2)cc(C)c1OC[C@@H](O)CNC(=O)CO | – | – | – | – | – | – | – | 1.1 | – | – | – | – | – | – | – | –
21 | CCc1cc(-c2nnc(-c3cc(C)nc(N(CC)CC)c3)o2)cc(C)c1OC[C@@H](O)CNC(=O)CO | – | – | – | – | – | – | – | >200 | – | – | – | – | – | – | – | –
22 | CCc1cc(-c2noc(-c3cc(C)nc(OC4CCCC4)c3)n2)cc(C)c1OC[C@@H](O)CNC(=O)CO | 9.00 | 24 h | – | 69% | 74% | 6.72 | 66% | 7.5 | – | 43% | 0.12 | 13 h | 2040 nM | 2200 nM | 790 nM | 67 nM
23 | CCc1cc(-c2noc(-c3cc(C)cc(OC4CCCC4)n3)n2)cc(C)c1OC[C@@H](O)CNC(=O)CO | 9.00 | 6 h | – | 51% | -18% | 6.03 | 58% | 2 | – | – | 0.1 | 4 h | 890 nM | 1610 nM | 39 nM | –
24 | CCc1cc(-c2nc(-c3cc(C)c(OC[C@@H](O)CNC(=O)CO)c(CC)c3)no2)cc(OC2CCCC2)n1 | 8.96 | 24 h | Active | 64% | 76% | 7.30 | 71% | – | – | – | – | – | – | – | – | –
25 | CCc1cc(-c2nc(-c3cc(C)c(OC[C@@H](O)CNC(=O)CO)c(CC)c3)no2)cc(OC2CCC2)n1 | 8.96 | 168 h | – | 72% | 79% | 7.26 | 75% | – | – | – | – | – | – | – | – | –
26 | CCc1cc(-c2noc(-c3cc(C)nc(N(CC)CC)c3)n2)cc(C)c1OC[C@@H](O)CNC(=O)CO | – | 72 h | – | – | 70% | – | – | – | – | 62% | – | – | – | – | – | –
27 | CCc1cc(-c2noc(-c3cnc(OC)c(C4CCCC4)c3)n2)cc(C)c1OC[C@@H](O)CNC(=O)CO | 8.82 | – | – | – | – | 7.77 | – | – | – | – | – | – | – | – | – | –

Reference: ChEMBL document CHEMBL3797143, “Novel S1P1 receptor agonists - Part 5: From amino-to alkoxy-pyridines” (Eur J Med Chem, 2016)
